# Sampled rows, rich in hits. Any-hit rate of the full collection: about 7.2%.
# HEK293 NFkB inh: inhibitors of PMA/ionomycin-induced NF-kB reporter, primary screen, antigen receptor NF-kB inhibitor project, cell-based, HEK-293 luciferase reporter, luminescence | 0.21% of 62,000 active | inhibition, % at 3 µM | HEK-293 NF-kB luciferase reporter;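 active = inhibition above the mean of all tested compounds plus 3 SD, cut at about 40% in these data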;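 note: 0% = stimulated DMSO wells and 100% = 10 µM reference inhibitor 5653914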
#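 Reagent: PMA plus ionomycin mix as NF-kB-activating stimulus. Assay system: NF-kB luciferase reporter HEK-293 cells. Technique: luminescence from luciferase substrate reagent. Incubation: 1 h compound pre-incubation, 16 h PMA/ionomycin at 37 °C. Benchmarks: DMSO only as uninhibited control, 10 µM reference inhibitor as full inhibition. Repeats: tested once.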
# D1 mod: D1 CRE-luciferase signal change, two-sided – cell-based, HEK293 D1, dopamine EC30, D1 allosteric modulator project, primary screen; 5.9% of 58,000 active; dopamine EC30 potentiation; actives deviate in either direction; B-score at 10 µM;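 active = luminescence count or its row- and column-corrected plate score outside the 99.7% band of the plate's sample wells, on either side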
# M1 antag: antagonists of rat M1 muscarinic receptor. Muscarinic acetylcholine receptor M1 (Rattus norvegicus), P08482. 3.4% of 64,000 active. AID 628, 2007. B-score at 10 µM. CHO-M1 cells, Fluo-4 calcium, ACh EC80 antagonist mode; active compounds read low;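 active = calcium fluorescence response, raw or row-and-column corrected B-score, differing from the plate sample mean either way at a set confidence level, mostly lower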
# Target sequence (P08482 whole entry, looked up): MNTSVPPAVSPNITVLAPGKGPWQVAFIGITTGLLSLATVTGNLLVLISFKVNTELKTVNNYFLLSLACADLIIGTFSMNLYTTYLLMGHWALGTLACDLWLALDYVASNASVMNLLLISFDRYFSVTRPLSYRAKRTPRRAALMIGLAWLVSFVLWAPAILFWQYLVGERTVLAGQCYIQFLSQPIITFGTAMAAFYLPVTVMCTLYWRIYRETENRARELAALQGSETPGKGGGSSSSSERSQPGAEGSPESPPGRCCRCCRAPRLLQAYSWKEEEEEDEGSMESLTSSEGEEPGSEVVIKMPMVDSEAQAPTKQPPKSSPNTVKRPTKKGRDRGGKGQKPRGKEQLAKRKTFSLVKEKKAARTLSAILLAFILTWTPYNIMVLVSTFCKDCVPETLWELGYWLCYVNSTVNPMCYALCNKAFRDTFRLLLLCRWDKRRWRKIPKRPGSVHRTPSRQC
# M1 agonist: M1 muscarinic receptor agonists, primary screen, CHO-M1 cells, Fluo-4 calcium, agonist mode. Fluo-4 calcium fluorescence; active compounds read high. B-score at 10 µM. AID 626, 2007. 3% of 64,000 active;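 active = fluorescence rise, raw or as B-score row- and column-corrected plate score, outside the 99.7% band of its plate's samples, either direction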
# DAT uptake mod: changed hDAT dopamine uptake under cocaine IC80, either direction, primary screen, cocaine antagonist project, cell-based, LLC-PK1 hDAT, [14C]-dopamine uptake, MLSMR; Sodium-dependent dopamine transporter (Homo sapiens), Q01959; AID 449768, 2010; B-score at 10 µM; LLC-PK1 hDAT cells, [14C]-dopamine uptake with cocaine IC80; actives deviate in either direction; 1.3% of 110,000 active;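 active = Z score or B-score, a plate-position-corrected score, falls beyond the plate's 99.7% confidence bounds, in either direction; inactive = both scores lie inside the 99.7% bounds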;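 note: scored against the spread of the other compound wells on the same plate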
# BAP1 inh: inhibitors of BAP1 deubiquitinase, primary screen, biochemical, Ub-AMC fluorescence, kinetic; recombinant BAP1, Ub-AMC hydrolysis fluorescence kinetic; active compounds read low; calls only at 20 µM; 0.48% of 72,000 active; AID 436, 2006;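 active = activity remaining at or below 50% of control, provided the compound also passes the data quality filters; inactive = the rest, including low values that fail the filters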;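 note: 100% = DMSO wells rate and 0% = substrate alone blank rate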
# D1 PAM confirm: D1 receptor positive allosteric modulators, retest, confirmation, cell-based, HEK293 D1, CRE-luciferase, duplicate; luminescence at 10 µM; dopamine EC30 potentiation; active compounds read high; shares compounds with D1 mod; 88% of 2,200 active;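 active = luminescence in either of two replicates above the same-plate mean plus 3 SD of the low-dose dopamine control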
# D1 ag no DA: D1 receptor agonism without dopamine, confirmation, mechanism study for D1 allosteric modulator project, cell-based, HEK293 D1, CRE-luciferase, secondary assay 1 | shares compounds with D1 mod | 0.8% of 1,900 active | AID 646, 2007 | luminescence, no dopamine; active compounds read high | luminescence at 10 µM; in the data active = luminescence above about 3900
# Isoprot counter: isoproterenol response counter-screen activity for D1 modulators; 63% of 2,200 active; calls only at 10 µM; HEK293 D1 CRE-luciferase, isoproterenol EC30 counter-screen; shares compounds with D1 mod;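 active = luminescence in either replicate above plate mean of wells with a partly effective reference agonist dose plus 3 SD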;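 note: isoproterenol raises cAMP through native beta-adrenoceptor Gs so signal bypasses D1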
# * hit, by the source's call; i = inactive; x = no result shown; + = active, no number.
SMILES,HEK293 NFkB inh,D1 mod,M1 antag,M1 agonist,DAT uptake mod,BAP1 inh,D1 PAM confirm,D1 ag no DA,Isoprot counter
COC(=O)c1cc(NC(=O)CSc2nc(C)cc(=O)[nH]2)cc(C(=O)OC)c1,15.7,2.86*,-0.283,-0.0122,-0.547,i,6652*,1452,i
Nc1nc(C2CC2)c(Sc2sc(N)nc2C2CC2)s1,-34.8,10.2*,-0.462,-0.559,0.225,i,11736*,1620,+
Cc1cc(C(=O)COc2cccc(-n3cnnn3)c2)c(C)n1-c1ccccc1,-3.8,0.203,-0.586,1.16,0.932,x,x,x,x
O=S(=O)(c1cccs1)N1CN(Cc2cccs2)c2nc3ccccc3nc21,5.5,3.82*,-0.321,0.0677,-0.0284,i,15624*,1724,+
N#Cc1c2c(c(NCCCN3CCOCC3)n3c1nc1ccccc13)CCC2,2.1,0.00909,-1.06,-0.237,1.12,x,x,x,x
C=CCN1CN(S(=O)(=O)c2cccs2)c2nc3ccccc3nc21,0.5,6.04*,0.0396,-0.682,-0.971,i,14144*,1432,+
Cc1nnc(SCC(=O)Nc2sc3c(c2C#N)CCCC3)s1,x,x,x,x,x,i,x,x,x
COc1ccc(CN2CCN(C(=O)c3ccco3)CC2)cc1,3.8,4.08*,0.48,-0.589,1.04,i,5504,1488,i
COc1ccc(CCNC(=O)c2ccc(=O)[nH]n2)cc1OC,x,x,0.974,-0.0267,-0.495,i,x,x,x
COc1ccc(CN2CCN(C(=O)c3cccs3)CC2)cc1Br,13.9,6.37*,-1.81,-0.548,0.00153,i,12896*,x,+
Cc1noc(C)c1CSc1nc2sc(C)c(C)c2c(=O)n1C1CCCC1,-7.5,10.5*,0.287,-0.687,-0.993,i,13364*,1472,+
CCC(=O)Nc1cc2c(cc1C(=O)c1ccccc1)OCCO2,13.5,13.4*,-0.114,-0.848,0.0735,i,15532*,x,+
O=C(Nc1ccccc1-c1ccccc1)c1cnccn1,12.8,5.21*,0.503,-1.29,-0.701,i,9324*,1564,+
O=c1oc2ccccc2cc1-c1nnc(Nc2ccc(Br)cc2)s1,x,x,x,x,x,i,x,x,x
COC(=O)c1ccc(Oc2cc(C)nc(SC)n2)cc1,31.6,5.35*,0.151,0.189,0.462,x,15492*,1728,+
COc1cc2[nH]c(=S)n(C3CCCC3)c(=O)c2cc1OC,2.6,2.86*,-1.25,0.461,0.184,i,13356*,1768,i
COc1ccc2c(c1)sc1nc(-c3cc4ccccc4oc3=O)cn12,x,x,x,x,x,i,x,x,x
O=C(Nc1sc2c(c1C(=O)N1CCCCC1)CCCC2)c1ccccc1,x,x,x,x,x,i,x,x,x
N#Cc1nc(-c2cccs2)oc1NCCc1ccccc1,x,11.8*,-0.302,0.0436,-0.761,i,14100*,1620,+
Cn1c(N2CCCC2)nc2c1c(=O)n(Cc1cccc(F)c1)c(=O)n2C,20.4,4.48*,0.31,0.503,1.22,i,11200*,1392,+
O=S(=O)(c1ccc(Oc2ccccc2)cc1)N1CCOCC1,14.9,-0.218,-0.00749,-0.602,0.351,i,x,x,x
O=c1cc(CO)oc(CN2CCN(c3ccccc3)CC2)c1O,24.9,3.09*,0.317,0.58,-0.679,i,7092,1768,i
O=C(CCNS(=O)(=O)c1cccs1)N1CCc2ccccc2C1,-2.0,3.41*,0.0319,0.704,0.396,i,4796,x,+
COc1ccc(C2=Nn3c(nnc3-c3cccnc3)SC2)cc1,18.3,5.55*,0.00625,0.0918,-0.425,i,10056*,1736,+
N#CC1=C(N)C(C#N)(C#N)C(c2ccc[nH]2)C2CCCC=C12 (centres undefined),24.3,2.81*,-0.0654,1.82,0.666,i,4776,1816,i
SMILES,HEK293 NFkB inh,D1 mod,M1 antag,M1 agonist,DAT uptake mod,BAP1 inh,D1 PAM confirm,D1 ag no DA,Isoprot counter
N#Cc1c2c(c(NCCN3CCOCC3)n3c1nc1ccccc13)CCCC2,13.2,3.5*,-0.00929,1.97,-1,x,15848*,1800,+
CCc1ccc(NC(=O)COc2ccc(C(C)C)cc2)cc1,x,x,x,x,x,i,x,x,x
Cc1ccccc1OCCn1nc(C(=O)O)c2ccccc2c1=O,10.8,3.94*,1.43,-0.83,0.571,i,7632*,1464,+
CCOc1cc(C#N)c(NC(=O)c2ccnn2C)cc1OCC,-1.6,0.144,0.686,0.396,-0.649,i,x,x,x
O=C(NCc1ccccc1)NC1CCCCC1,8.5,-0.596,0.485,-1.41,-0.51,i,x,x,x
COc1ccc(Nc2nc(N)nc(CN3CCOCC3)n2)cc1,18.7,1.42,0.14,0.518,-0.0362,i,x,x,x
CCOc1ccc(Cc2nnc(N)s2)cc1OCC,3.5,10.5*,0.35,-0.139,-0.722,i,18204*,1736,+
O=C(Nc1ccccc1C(F)(F)F)N1CCN(c2ccc3nnc(-c4ccc(F)cc4)n3n2)CC1,14.7,3.91*,0.657,-0.132,1.79,i,7116*,1528,+
CN(C)c1nc(N)nc(CSc2n[nH]c(-c3ccccc3)n2)n1,-1.2,7.84*,0.0317,0.664,-0.0238,i,9244*,1568,+
COc1cccc(Oc2cnc(N)nc2-c2ccc(OC)cc2O)c1,43.4*,14.8*,0.097,-0.0419,0.324,i,22464*,1596,+
CCOC(=O)c1cc([N+](=O)[O-])sc1NC(=O)c1ccc(Oc2ccccc2)cc1,x,x,x,x,x,i,x,x,x
O=c1[nH]cnc2nc(N3CCCCC3)[nH]c12,x,x,x,x,x,i,x,x,x
COc1ccc(-c2csc(NC(CO)c3nc4ccccc4n3Cc3ccc(C)cc3)n2)cc1 (centres undefined),x,x,x,x,0.00289,x,x,x,x
COc1ccccc1NC(=O)CCCN1C(=O)c2cccc3cccc(c23)C1=O,x,x,x,x,x,i,x,x,x
CCOc1ccccc1C1CC(=O)NC2=C1C(=O)CC(C)(C)C2 (centres undefined),13.7,3.3*,-1.86,0.753,-0.12,i,5416,1524,i
CCCc1nnc2n1N=C(c1ccc(OC)c(OC)c1)CS2,26.0,25.8*,1.45,1.26,1.6,i,22008*,x,+
